Published values pooled from the literature.
Cell line: A549
Observed: cell growth or viability

| SMILES | assay | conditions | IC50 |
| --- | --- | --- | --- |
| COc1cccc(NC(=S)N/N=C/c2cccc3cc4ccccc4nc23)c1 | MTT | 48 h | > 50 µM |
| C/C(=N\NC(=O)/N=C(\C)c1c(O)c2ccccc2oc1=O)c1c(O)c2ccccc2oc1=O | MTT | 48 h | 20.8 µM |
| O=C(Nc1ccc(-c2ccc3ncn(Cc4ccccc4)c(=O)c3c2)cn1)C1CC1 | CCK-8 | 72 h | > 10 µM |
| COc1cc(CNc2ccc(C(=O)O)cc2)ccc1O | resazurin | 72 h | > 100 µM |
| Cc1cc(NS(=O)(=O)c2ccc(NC(=O)/C(C#N)=C/c3ccc(N4CCOCC4)cc3)cc2)no1 | MTT | 48 h | 109 µM |
| COc1cccc(NC(=O)Nc2nc3cc(-c4ccc5ncn(CC(=O)N6CCOCC6)c(=O)c5c4)ccc3s2)c1 | MTT | 72 h | > 20 µM |
| CC(C)[C@@H]1NC(=O)[C@@H](CCCNC(=N)N)NC(=O)[C@H]([C@@H](C)O)NC(=O)[C@@H](CCCN)NC(=O)[C@H](Cc2ccc(O)cc2)NC(=O)[C@@H](Cc2ccccc2)NC1=O | ATP luminescence | – | > 100 µM |
| CC(C)CNC(=S)N/N=C/c1ccc(N2CCC(O)CC2)cc1 | MTT | 24 h | 1.5 µM |
| NNc1nc2c(Cl)cc(Cl)cc2c(=O)n1-c1ccc(F)cc1 | MTT | 48 h | 80 µM |
| Cc1c2c(nn1C)CSCc1cc(n(C)n1)CSc1cc(c3ccccc3c1)OCCCc1c(C(=O)O)n(C)c3c-2c(Cl)ccc13 | CCK-8 | – | 50 µM |
| NS(=O)(=O)c1ccc(-n2nc(C(=O)NN=Cc3cccnc3)cc2-c2ccccc2)cc1 | fluorescence | 48 h | 24.6 µM |
| COc1ccc(NC(=O)Nc2nc3cc(-c4ccc5ncn(CCN6CCOCC6)c(=O)c5c4)ccc3s2)cc1 | MTT | 72 h | 1.4 µM |
| CNCc1cc(OC)cc2c1CN(c1cccc(-c3nncn3C(C)CC(F)(F)F)n1)C2=O (centres unmarked) | CCK-8 | – | > 10 µM |
| COc1cccc2c1C(=O)c1c(O)c3c(c(O)c1C2=O)C[C@@](O)(C(=O)CO)C[C@@H]3O[C@H]1C[C@H](N)[C@H](O)[C@H](C)O1 | MTT | – | 3.87 µg/mL |
| NNc1nc2c(Cl)cc(Cl)cc2c(=O)n1-c1ccccc1 | MTT | 48 h | > 200 µM |
| CCCCn1cnc2ccc(-c3ccc(NC(=O)Nc4ccc(C)cc4)nc3)cc2c1=O | CCK-8 | 72 h | > 10 µM |
| OC1CCN(c2ccc(/C=N/NC(=S)NCc3ccccc3)cc2)CC1 | MTT | 24 h | 4.25 µM |
| CCCCn1cnc2ccc(-c3ccc(NC(=O)NCCC)nc3)cc2c1=O | CCK-8 | 72 h | > 10 µM |
| CC(=O)Nc1nc2cc(-c3ccc4ncn(Cc5ccccc5)c(=O)c4c3)ccc2s1 | MTT | 72 h | > 20 µM |
| CCCn1cnc2ccc(-c3ccc(N4CCC(C)CC4=O)nc3)cc2c1=O (centres unmarked) | CCK-8 | 72 h | > 10 µM |
| CN(C)c1ccc(CNc2ccc(C(=O)O)cc2)cc1 | resazurin | 72 h | > 100 µM |
| CCCC(C)C(=O)Nc1ccc(-c2ccc3ncn(CCC)c(=O)c3c2)cn1 (centres unmarked) | CCK-8 | 72 h | 9.85 µM |
| CCCC(=O)Nc1nc2cc(-c3ccc4ncn(Cc5ccccc5)c(=O)c4c3)ccc2s1 | MTT | 72 h | 7.87 µM |
